{"source": "ChEMBL document CHEMBL3621081", "about": "“Rational Development of a Potent 15-Lipoxygenase-1 Inhibitor with in Vitro and ex Vivo Anti-inflammatory Properties” (J Med Chem, 2015)", "key": {"[1]": {"molecular_target": "T1, Polyunsaturated fatty acid lipoxygenase ALOX15 (Homo sapiens) (UniProt P16050)", "T1 sequence (whole entry)": "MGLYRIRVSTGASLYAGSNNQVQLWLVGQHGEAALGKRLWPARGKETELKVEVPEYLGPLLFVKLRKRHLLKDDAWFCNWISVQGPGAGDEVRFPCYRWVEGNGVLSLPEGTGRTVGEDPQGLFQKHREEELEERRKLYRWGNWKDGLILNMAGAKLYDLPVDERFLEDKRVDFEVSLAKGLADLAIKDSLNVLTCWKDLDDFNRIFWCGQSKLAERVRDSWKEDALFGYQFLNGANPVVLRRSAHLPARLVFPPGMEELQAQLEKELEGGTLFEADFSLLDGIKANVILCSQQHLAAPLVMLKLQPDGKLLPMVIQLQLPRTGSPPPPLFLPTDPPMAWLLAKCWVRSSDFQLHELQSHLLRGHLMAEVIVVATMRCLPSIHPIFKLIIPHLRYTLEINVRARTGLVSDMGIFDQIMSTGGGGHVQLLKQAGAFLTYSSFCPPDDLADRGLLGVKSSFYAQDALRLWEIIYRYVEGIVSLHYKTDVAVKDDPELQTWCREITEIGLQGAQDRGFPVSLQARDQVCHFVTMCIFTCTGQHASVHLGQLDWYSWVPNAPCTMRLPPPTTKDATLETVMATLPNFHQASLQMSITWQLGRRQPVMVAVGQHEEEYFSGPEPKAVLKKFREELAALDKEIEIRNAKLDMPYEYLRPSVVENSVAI", "experiment": "Inhibition of human 15-LOX1 assessed as conversion of linoleic acid to 13(S)-HpODE at 50 uM after 10 mins by UV analysis", "procedure,_shortened": "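Single-concentration screen at 50 μM: h-15-LOX-1 (1:640 final) in 25 mM HEPES pH 7.5 is preincubated with inhibitor for 10 min at rt. 25 µM linoleic acid final is added, and product formation is followed as the linear A234 increase. Activity is normalised to no-inhibitor (100%) and no-enzyme (0%) controls, in triplicate.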"}, "RAW264.7 [2]": {"test_system": "RAW264.7", "experiment": "Antiinflammatory activity in mouse RAW264.7 cells assessed as effect on LPS/INFgamma-induced IL-1beta gene expression at 1 to 100 nM treated 20 hrs before LPS/INFgamma stimulation measured after 4 hrs by RT-qPCR analysis", "format": "functional, cell-based", "procedure,_shortened": "(§1)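 RAW 264.7 cells (passage 7-16, DMEM with 10% FBS) are seeded at 20,000 cells/cm2 the day before. They receive 1-500 nM inhibitor final plus 10 μM linoleic acid for 20 h, with 10 ng/ml LPS and IFNγ for the last 4 h. Cytokine mRNA is measured by RT-qPCR on 10 ng cDNA, PCR in duplicate or triplicate, as fold change versus the LPS/IFNγ/linoleic acid control. Mean ± SEM, 4-6 experiments.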"}, "Lung [3]": {"test_system": "Lung", "experiment": "Antiinflammatory activity in C57BL/6 mouse precision-cut lung slices assessed as reduction of LPS/INFgamma-induced IL-6 gene expression at 1 to 100 nM treated 20 hrs before LPS/INFgamma stimulation measured after 4 hrs by RT-qPCR analysis relative to control", "format": "functional, tissue-based", "procedure,_shortened": "(§2)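 Male C57bl/6 mouse lungs are agarose-filled, then cut into 250 μm slices, 3 per well, in supplemented DMEM at 37 °C and 5% CO2. Inhibitor is given at 1-500 nM final with 10 μM linoleic acid for 20 h, and LPS/IFNγ is added for the last 4 h. IL-1β, IL-6, IL-10, IL-12 and GAPDH mRNA are measured by RT-qPCR as fold change versus the LPS/IFNγ/linoleic acid control. Mean ± SEM, 4-6 independent experiments.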"}, "Lung [4]": {"test_system": "Lung", "experiment": "Antiinflammatory activity in C57BL/6 mouse precision-cut lung slices assessed as increase of LPS/INFgamma-induced IL-10 gene expression at 1 to 100 nM treated 20 hrs before LPS/INFgamma stimulation measured after 4 hrs by RT-qPCR analysis relative to control", "format": "functional, tissue-based", "procedure,_shortened": "as §2"}, "Lung [5]": {"test_system": "Lung", "experiment": "Antiinflammatory activity in C57BL/6 mouse precision-cut lung slices assessed as reduction of LPS/INFgamma-induced IL-1beta gene expression at 1 to 100 nM treated 20 hrs before LPS/INFgamma stimulation measured after 4 hrs by RT-qPCR analysis relative to control", "format": "functional, tissue-based", "procedure,_shortened": "as §2"}, "Lung [6]": {"test_system": "Lung", "experiment": "Cytotoxicity against C57BL/6 mouse precision-cut lung slices assessed as viability at 500 nM by LDH release assay", "format": "tissue-based", "settings": "0.5 µM", "procedure,_shortened": "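Mouse lung slices are exposed to 1, 10, 100 or 500 nM inhibitor with 10 μM linoleic acid for 20 h. […] Mean ± SD of 3 independent experiments.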"}, "RAW264.7 [7]": {"test_system": "RAW264.7", "experiment": "Antiinflammatory activity in mouse RAW264.7 cells assessed as effect on LPS/INFgamma-induced IL-12 gene expression at 1 to 100 nM treated 20 hrs before LPS/INFgamma stimulation measured after 4 hrs by RT-qPCR analysis", "format": "functional, cell-based", "procedure,_shortened": "as §1"}, "RAW264.7 [8]": {"test_system": "RAW264.7", "experiment": "Cytotoxicity against mouse RAW264.7 cells assessed as cell viability at 12.5 uM by MTS assay", "format": "cell-based", "settings": "raw264.7, 12.5 µM", "procedure,_shortened": "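RAW 264.7 macrophages are incubated with inhibitor at 0.05-100 μM, and viability is read by MTS assay. Treated wells are compared statistically with non-treated control cells.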"}, "Lung [9]": {"test_system": "Lung", "experiment": "Antiinflammatory activity in C57BL/6 mouse precision-cut lung slices assessed as reduction of LPS/INFgamma-induced IL-12 gene expression at 1 to 100 nM treated 20 hrs before LPS/INFgamma stimulation measured after 4 hrs by RT-qPCR analysis relative to control", "format": "functional, tissue-based", "procedure,_shortened": "as §2"}, "RAW264.7 [10]": {"test_system": "RAW264.7", "experiment": "Antiinflammatory activity in mouse RAW264.7 cells assessed as effect on LPS/INFgamma-induced IL-6 gene expression at 1 to 100 nM treated 20 hrs before LPS/INFgamma stimulation measured after 4 hrs by RT-qPCR analysis", "format": "functional, cell-based", "procedure,_shortened": "as §1"}}, "note": "The source made the active and inactive calls. No cut-off for these calls is given here.", "data": [{"compound": "CCOC(=O)c1c(C=O)c2ccc(Cl)cc2n1C", "values": [{"measurement": "inhibition", "setting": "[1]", "value": "inactive"}]}, {"compound": "CC(C)(C)OC(=O)n1cc(C=O)c2ccccc21", "values": [{"measurement": "inhibition", "setting": "[1]", "value": "inactive"}]}, {"compound": "CC(C)(C)OC(=O)c1cc2ccc(Cl)cc2[nH]1", "values": [{"measurement": "inhibition", "setting": "[1]", "value": "inactive"}]}, {"compound": "O=Cc1c[nH]c2cc(Cl)ccc12", "values": [{"measurement": "inhibition", "setting": "[1]", "value": "inactive"}]}, {"compound": "O=Cc1c(Cl)[nH]c2cc(Cl)ccc12", "values": [{"measurement": "inhibition", "setting": "[1]", "value": "inactive"}]}, {"compound": "O=Cc1c[nH]c2ccccc12", "values": [{"measurement": "inhibition", "setting": "[1]", "value": "inactive"}]}, {"compound": "O=Cc1c(C(=O)O)[nH]c2cc(Cl)ccc12", "values": [{"measurement": "inhibition", "setting": "[1]", "value": "inactive"}]}, {"compound": "CCOC(=O)c1[nH]c2cc(Cl)ccc2c1C(=O)C[C@@H](C)CCCC(C)C", "values": [{"measurement": "Activity", "setting": "RAW264.7 [2]", "value": "inactive"}, {"measurement": "Activity", "setting": "Lung [3]", "value": "Active"}, {"measurement": "Activity", "setting": "Lung [4]", "value": "Active"}, {"measurement": "Activity", "setting": "Lung [5]", "value": "Active"}, {"measurement": "Activity", "setting": "Lung [6]", "value": "Non-toxic"}, {"measurement": "Activity", "setting": "RAW264.7 [7]", "value": "inactive"}, {"measurement": "Activity", "setting": "RAW264.7 [8]", "value": "Non-toxic"}, {"measurement": "Activity", "setting": "Lung [9]", "value": "inactive"}, {"measurement": "Activity", "setting": "RAW264.7 [10]", "value": "inactive"}]}]}
